According to ChEMBL document CHEMBL3817732, “Rational Design of Calpain Inhibitors Based on Calpastatin Peptidomimetics” (J Med Chem, 2016):
Active and inactive are the calls of the source. The calls are words filed in the database; no cut-off is given here.

What was measured:
[1] = species: Rattus norvegicus; assay: Inhibition of rat recombinant C-terminal His-tagged calpain-2 expressed in Escherichia coli BL21(DE3) assessed as cleavage of (EDANS)-EPLFAERK-(DABCYL) at 100 uM in presence of CaCl2 by fluorescence spectrometer relative to control
[2] = species: Rattus norvegicus; assay: Binding affinity to rat recombinant C-terminal His-tagged calpain-2 C105S mutant expressed in Escherichia coli BL21(DE3) at 25 to 50 uM in presence of CaCl2 and trypsin by MALDI-TOFpeptide fingerprinting method
How it was run: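 The mixture is exposed to long-wave UV for 2.5 h, with a DMSO control. Photoadducts are tryptically digested and identified by MALDI-TOF mass fingerprinting.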

[3] = molecular target: Procathepsin L (Homo sapiens) (UniProt P07711); assay: Inhibition of human liver cathepsin L assessed as cleavage of Z-FR-AMC at 100 uM by fluorescence spectrometer
Sequence of Procathepsin L (Homo sapiens) (P07711 114-333 limits assumed): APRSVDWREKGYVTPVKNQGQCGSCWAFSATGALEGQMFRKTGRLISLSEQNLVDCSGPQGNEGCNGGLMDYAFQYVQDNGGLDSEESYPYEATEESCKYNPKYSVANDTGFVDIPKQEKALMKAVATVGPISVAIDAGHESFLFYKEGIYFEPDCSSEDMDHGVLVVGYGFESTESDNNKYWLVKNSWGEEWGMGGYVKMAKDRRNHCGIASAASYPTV

[4] = species: Rattus norvegicus; assay: Inhibition of rat calpain-1 assessed as cleavage of (EDANS)-EPLFAERK-(DABCYL) at 100 uM in presence of CaCl2 by fluorescence spectrometer relative to control
[5] = Competitive inhibition of rat recombinant C-terminal His-tagged calpain-2 expressed in Escherichia coli BL21(DE3) using (EDANS)-EPLFAERK-(DABCYL) as substrate assessed as enzyme/inhibitor complex in presence of CaCl2 by Michaelis-Menten plot analysis
[6] = species: Rattus norvegicus; assay: Activation of rat recombinant calpain-1 protease core expressed in Escherichia coli BL21(DE3) assessed as cleavage of (EDANS)-EPLFAERK-(DABCYL) at 100 uM in presence of CaCl2 by fluorescence spectrometer
[7] = molecular target: T1, Papain (Carica papaya) (UniProt P00784); assay: Inhibition of papaya papain assessed as cleavage of (EDANS)-EPLFAERK-(DABCYL) at 100 uM by fluorescence spectrometer
T1 sequence (whole entry): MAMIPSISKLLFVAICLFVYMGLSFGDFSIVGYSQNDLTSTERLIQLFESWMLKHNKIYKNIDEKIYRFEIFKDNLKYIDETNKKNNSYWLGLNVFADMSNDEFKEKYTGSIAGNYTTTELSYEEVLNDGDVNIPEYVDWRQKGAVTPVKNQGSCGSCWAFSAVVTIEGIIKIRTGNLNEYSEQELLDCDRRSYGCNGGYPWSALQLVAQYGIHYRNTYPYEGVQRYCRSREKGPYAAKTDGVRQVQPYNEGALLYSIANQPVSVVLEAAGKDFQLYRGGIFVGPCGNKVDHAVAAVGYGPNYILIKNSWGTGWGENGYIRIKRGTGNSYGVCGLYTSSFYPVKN

[8] = Competitive inhibition of porcine erythrocyte calpain-2 using Suc-Leu-Tyr-AMC as substrate; set-up: species or system Sus scrofa
[9] = Mixed-type inhibition of rat recombinant C-terminal His-tagged calpain-2 expressed in Escherichia coli BL21(DE3) using (EDANS)-EPLFAERK-(DABCYL) as substrate assessed as enzyme/inhibitor complex in presence of CaCl2 by Michaelis-Menten plot analysis
[10] = Mixed-type inhibition of rat recombinant C-terminal His-tagged calpain-2 expressed in Escherichia coli BL21(DE3) using (EDANS)-EPLFAERK-(DABCYL) as substrate assessed as enzyme/substrate/inhibitor complex in presence of CaCl2 by Michaelis-Menten plot analysis
[11] = species: Rattus norvegicus; assay: Inhibition of rat recombinant calpain-1 protease core expressed in Escherichia coli BL21(DE3) assessed as cleavage of (EDANS)-EPLFAERK-(DABCYL) at 100 uM in presence of CaCl2 by fluorescence spectrometer
[12] = Non-competitive inhibition of rat recombinant C-terminal His-tagged calpain-2 expressed in Escherichia coli BL21(DE3) using (EDANS)-EPLFAERK-(DABCYL) as substrate assessed as enzyme/substrate/inhibitor complex in presence of CaCl2 by Michaelis-Menten plot analysis
[13] = Non-competitive inhibition of rat recombinant C-terminal His-tagged calpain-2 expressed in Escherichia coli BL21(DE3) using (EDANS)-EPLFAERK-(DABCYL) as substrate assessed as enzyme/inhibitor complex in presence of CaCl2 by Michaelis-Menten plot analysis
[14] = Inhibition of calpain-1 (unknown origin) using H-Glu(Edans)-Pro-Leu-Phe-Ala-Glu-Arg-Lys(Dabcyl)-OH as substrate measured every 13 secs for 1 hr by fluorescence assay

inhibition [1] | inhibition [3] [%] | inhibition [4] | inhibition [7] | Compound | further results
Active | – | – | – | CC(C)C[C@H](NC(=O)C/N=C1\N[C@@H](CSC2CC(=O)N(c3cccc(C(=O)c4ccccc4)c3)C2=O)[C@@H](C(=O)NC(C)(C)C)N2CCC[C@H]12)C(=O)N[C@H](CCCN)C(=O)O (stereo partly specified) | inhibition [2]: Active
79% | 17 | – | – | CC(C)[C@H](NC(=O)C/N=C1\N[C@@H](C)[C@@H](C(=O)NC(C)(C)C)N2CCC[C@H]12)C(=O)N[C@H](CCCN)C(=O)O | –
66% | – | 54% | – | C[C@H](NC(=O)C/N=C1\N[C@@H](C)[C@@H](C(=O)NC(C)(C)C)N2CCC[C@H]12)C(=O)N[C@H](CCCN)C(=O)O | –
> 85% | > 85 | Active | inactive | CC(C)C[C@H](/N=C1\N[C@@H](C)[C@@H](C(=O)NC(C)(C)C)N2CCC[C@H]12)C(=O)N[C@@H](CCCCN)C(=O)NCC(=O)O | Ki [5]: 12.2 µM; Activity [6]: Active
Active | – | – | – | CC(C)C[C@@H]1NC(=O)[C@H](C)NC(=O)CNC(=O)[C@@H]2CCCN2[C@H](C(=O)NC(C)(C)C)[C@H](CSC2CC(=O)N(c3cccc(C(=O)c4ccccc4)c3)C2=O)NC(=O)[C@H](CCCCN)NC1=O (stereo partly specified) | inhibition [2]: Active
– | – | – | – | H-DPMSSTYIEELGKREVTIPPKYRELLA-OH | Ki [8]: 0.0087 µM; Ki [5]: 0.0168 µM
78% | > 85 | 38% | inactive | C[C@@H]1NC(=O)[C@H](CCCN)NC(=O)CNC(=O)[C@H](CO)NC(=O)CNC(=O)[C@@H]2CCCN2[C@@H]1C(=O)NC(C)(C)C | Ki [9]: 20.3 µM; Activity [6]: Active; Ki [10]: 45.6 µM
39% | – | 28% | – | C[C@@H]1N/C(=N\CC(=O)N[C@@H](Cc2ccccc2)C(=O)N[C@H](CCCN)C(=O)O)[C@H]2CCCN2[C@@H]1C(=O)NC(C)(C)C | –
16% | > 32 | Active | inactive | CC(C)C[C@@H](NC(=O)C/N=C1\N[C@@H](C)[C@@H](C(=O)NC(C)(C)C)N2CCC[C@H]12)C(=O)N[C@H](CCCN)C(=O)O | inhibition [11]: Active; Ki [12]: 119 µM; Ki [13]: 154 µM
67% | – | 14% | – | CC[C@H](C)[C@H](NC(=O)C/N=C1\N[C@@H](C)[C@@H](C(=O)NC(C)(C)C)N2CCC[C@H]12)C(=O)N[C@H](CCCN)C(=O)O | –
84% | > 85 | 45% | inactive | CC(C)C[C@@H]1NC(=O)[C@H](C)NC(=O)CNC(=O)[C@@H]2CCCN2[C@H](C(=O)NC(C)(C)C)[C@H](C)NC(=O)[C@H](CCCCN)NC1=O | inhibition [11]: Active; Ki [5]: 16.6 µM
– | – | – | – | CC[C@H](C)[C@H](NC(C)=O)C(=O)N1CCC[C@H]1C(=O)N1CCC[C@H]1C(=O)N[C@@H](CCCCN)C(=O)N[C@@H](Cc1ccc(O)cc1)C(=O)N[C@H]1CSSC[C@@H](C(N)=O)NC(=O)[C@H](CC(C)C)NC(=O)[C@H](CC(C)C)NC(=O)[C@H](CCC(=O)O)NC1=O | Ki [14]: 10.2 µM
